Data from ChEMBL document CHEMBL1275303, “Synthesis and antimicrobial activity of 2-substituted [4-(1,3,4-oxadiazol-2-yl methyl)] phthalazin-1(2H)-one derivatives” (2010).

Legend:
Staphylococcus aureus [1] = experiment: Antimicrobial activity against Staphylococcus aureus at 50 ug/mL after 24 hrs by well plate method; type: functional; conditions: read-out: IZ
In short: (§1)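 Agar well diffusion in nutrient agar. About 1 cm³ of a 24 h broth culture was placed in sterile dishes, and molten agar at 45 °C was poured over it and set. 6 mm wells were bored and filled with compound in DMSO (100 or 50). Plates were incubated 24 h at 37 °C, and the inhibition zone was read in mm. Duplicate runs, with standard deviation; amoxicillin as reference.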

Nannizzia gypsea [2] = experiment: Antimicrobial activity against Microsporum gypseum at 50 ug/mL after 72 hrs by well plate method; type: functional; conditions: read-out: IZ
In short: (§2)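 Antifungal well-plate assay on Sabouraud dextrose agar using a 72 h old broth culture of the fungal strain. Wells were filled with compound dissolved in DMSO (100 or 50), and the zone of inhibition around each well was measured. […] served as reference.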

Nannizzia gypsea [3] = experiment: Antimicrobial activity against Microsporum gypseum at 100 ug/mL after 72 hrs by well plate method; type: functional; conditions: read-out: IZ; in short: as §2
Escherichia coli [4] = experiment: Antimicrobial activity against Escherichia coli at 100 ug/mL after 24 hrs by well plate method; type: functional; conditions: read-out: IZ; in short: as §1
Candida albicans [5] = experiment: Antimicrobial activity against Candida albicans at 50 ug/mL after 72 hrs by well plate method; type: functional; conditions: read-out: IZ; in short: as §2
Salmonella typhi [6] = experiment: Antimicrobial activity against Salmonella typhi at 50 ug/mL after 24 hrs by well plate method; type: functional, Salmonella enterica subsp. enterica serovar Typhi; conditions: Salmonella enterica, read-out: IZ
In short: (§3)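 Agar well diffusion in nutrient agar: about 1 cm³ of a 24 h broth culture placed in a sterile dish, molten agar at 45 °C poured over it and allowed to set. 6 mm holes cut with a sterile cork borer and filled with compound solution in DMSO. Incubated 24 h at 37 °C; inhibition zone diameter read in mm. Run in duplicate, standard deviation calculated.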

[7] = system: Chrysosporium keratinophilum; experiment: Antimicrobial activity against Chrysosporium keratinophilum at 50 ug/mL after 72 hrs by well plate method; type: functional; conditions: read-out: IZ; in short: as §2
Candida albicans [8] = experiment: Antimicrobial activity against Candida albicans at 100 ug/mL after 72 hrs by well plate method; type: functional; conditions: read-out: IZ; in short: as §2
Aspergillus flavus [9] = experiment: Antimicrobial activity against Aspergillus flavus at 100 ug/mL after 72 hrs by well plate method; type: functional; conditions: read-out: IZ
Escherichia coli [10] = experiment: Antimicrobial activity against Escherichia coli at 50 ug/mL after 24 hrs by well plate method; type: functional; conditions: read-out: IZ; in short: as §1
Bacillus subtilis [11] = experiment: Antimicrobial activity against Bacillus subtilis at 50 ug/mL after 24 hrs by well plate method; type: functional; conditions: read-out: IZ; in short: as §1
Aspergillus flavus [12] = experiment: Antimicrobial activity against Aspergillus flavus at 50 ug/mL after 72 hrs by well plate method; type: functional; conditions: read-out: IZ
[13] = system: Chrysosporium keratinophilum; experiment: Antimicrobial activity against Chrysosporium keratinophilum at 100 ug/mL after 72 hrs by well plate method; type: functional; conditions: read-out: IZ; in short: as §2
Bacillus subtilis [14] = experiment: Antimicrobial activity against Bacillus subtilis at 100 ug/mL after 24 hrs by well plate method; type: functional; conditions: read-out: IZ; in short: as §1
Staphylococcus aureus [15] = experiment: Antimicrobial activity against Staphylococcus aureus at 100 ug/mL after 24 hrs by well plate method; type: functional; conditions: read-out: IZ; in short: as §1
Salmonella typhi [16] = experiment: Antimicrobial activity against Salmonella typhi at 100 ug/mL after 24 hrs by well plate method; type: functional, Salmonella enterica subsp. enterica serovar Typhi; conditions: Salmonella enterica, read-out: IZ; in short: as §3

| Structure (SMILES) | zone of inhibition at 50 µg/mL (Staphylococcus aureus [1]) [mm] | zone of inhibition at 50 µg/mL (Nannizzia gypsea [2]) [mm] | zone of inhibition at 100 µg/mL (Nannizzia gypsea [3]) [mm] | zone of inhibition at 100 µg/mL (Escherichia coli [4]) [mm] | zone of inhibition at 50 µg/mL (Candida albicans [5]) [mm] | zone of inhibition at 50 µg/mL (Salmonella typhi [6]) [mm] | zone of inhibition at 50 µg/mL [7] [mm] | zone of inhibition at 100 µg/mL (Candida albicans [8]) [mm] | zone of inhibition at 100 µg/mL (Aspergillus flavus [9]) [mm] | zone of inhibition at 50 µg/mL (Escherichia coli [10]) [mm] | zone of inhibition at 50 µg/mL (Bacillus subtilis [11]) [mm] | zone of inhibition at 50 µg/mL (Aspergillus flavus [12]) [mm] | zone of inhibition at 100 µg/mL [13] [mm] | zone of inhibition at 100 µg/mL (Bacillus subtilis [14]) [mm] | zone of inhibition at 100 µg/mL (Staphylococcus aureus [15]) [mm] | zone of inhibition at 100 µg/mL (Salmonella typhi [16]) [mm] |
| --- | --- | --- | --- | --- | --- | --- | --- | --- | --- | --- | --- | --- | --- | --- | --- | --- |
| O=c1c2ccccc2c(Cc2nnc(-c3ccsc3)o2)nn1Cc1ccc(Cl)nc1 | 7 | 6.5 | 11 | 15.5 | 5.5 | 10 | 6.5 | 7.5 | 7.5 | 10 | 4 | 4 | 10.5 | 6 | 11.5 | 15.5 |
| Cc1nnc(Cc2nn(Cc3cnc(Cl)s3)c(=O)c3ccccc23)o1 | 0 | 0 | 3.5 | 5.5 | 1 | 2.5 | 0 | 2.5 | 3 | 2.5 | 1 | 1 | 2.5 | 3 | 1 | 4.5 |
| Cc1nnc(Cc2nn(CCN3CCOCC3)c(=O)c3ccccc23)o1 | 0 | 0 | 3.5 | 2.5 | 1 | 1.5 | 0 | 2.5 | 3.5 | 0 | 0 | 1 | 0 | 1 | 3.5 | 4.5 |
| O=c1c2ccccc2c(Cc2nnc(-c3ccsc3)o2)nn1CCN1CCOCC1 | 3.5 | 7.5 | 10.5 | 8.5 | 4.5 | 4.5 | 3.5 | 7.5 | 9.5 | 3.5 | 3 | 6.5 | 6.5 | 6 | 5 | 7.5 |
| O=c1c2ccccc2c(Cc2nnc(C3CC3)o2)nn1Cc1ccc(Cl)nc1 | 1 | 4.5 | 7.5 | 11.5 | 5.5 | 3 | 0.5 | 8.5 | 5 | 7 | 4 | 2.5 | 2.5 | 6.5 | 4.5 | 6 |
| O=c1c2ccccc2c(Cc2nnc(-c3ccc(Cl)cc3)o2)nn1Cc1cnc(Cl)s1 | 7 | 1 | 4 | 9 | 3 | 5 | 2 | 6.5 | 5 | 5 | 3 | 2.5 | 4.5 | 5.5 | 10 | 9.5 |
